# Measured values published in ChEMBL document CHEMBL4513216, “Probing the Open Global Health Chemical Diversity Library for Multistage-Active Starting Points for Next-Generation Antimalarials” (ACS Infect Dis, 2020).
# Assay: Toxicity liver stage against HepG2, at 10uM
# Format: cell-based
# Parameters: test concentration 10 uM, cell line HepG2-A16-CD81EGFP
# Details: human, HepG2-A16-CD81EGFP cells; read-out: INHIBITION
# Method in brief: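 Uninfected HepG2-A16-CD81EGFP cells, 3 × 10^3 per well, 1536-well, plated on prespotted compound at 10 μM final, parasite-free screening media added to match infected plates; puromycin 10 μM positive, DMSO 0.5% negative; run in parallel with 48 h PbLuc assay at 37 °C, 5% CO2; viability by CellTiter-Glo luminescence, normalized to controls.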
row,SMILES,cytotoxicity at 10 µM
1,CC(C)c1nn(CC(=O)N2CCCC2)c(=O)c2c1cnn2C(C)(C)C,1.12%
2,Cn1cccc1C(O)CNC(=O)c1ccc2nsnc2c1 (configuration not stated),4.4%
3,O=S(=O)(NCC1CCN(c2cnccn2)CC1)c1ccc(F)c(Cl)c1,11.6%
4,CCN(CC)[C@@H]1CN(S(=O)(=O)c2cn(C)cn2)[C@@H]2CCCO[C@H]12,-147%
5,O=C(NC1CC1)N1CCc2ccc(=O)n(CC3CC3)c2CC1,-4.63%
6,CC(C)N1CCc2onc(Cn3cccn3)c2C1,5.44%
7,Cc1noc(C2CCC3(CCN(C(=O)c4sccc4C)CC3)O2)n1 (configuration not stated),8.94%
8,CCOC[C@H]1CC[C@H]2[C@H](CCN2C(=O)c2cnccn2)O1,2.22%
9,Cn1cccc1C(=O)N1CC[C@H]2[C@H](CO[C@H]2CNS(C)(=O)=O)C1,-2.94%
10,Cc1occc1C(=O)N1CCCC2(CCN(c3ccccc3)C2=O)C1 (configuration not stated),-5.5%
11,Cc1nc(C)c2c(n1)CCN(Cc1ccco1)CC2,-0.141%
12,CCS(=O)(=O)N1CCc2onc(CNc3ncccn3)c2C1,-0.748%
13,N#Cc1cc(C#N)c(SCC(=O)NCc2ccc(F)cc2)nc1N,0.0723%
14,CC(C)Cc1noc(C2CCCN(C(=O)CCc3cnn(C)c3)C2)n1 (configuration not stated),0.297%
15,COCCNc1nnc(-c2cnc(C)cn2)s1,4.22%
16,COc1ccccc1C1Cn2ccnc2CN1Cc1c[nH]nc1C (configuration not stated),-3.85%
17,CN(C)c1cccc(C2CCCN2S(=O)(=O)c2cn(C)cn2)n1 (configuration not stated),-28.7%
18,CC(=O)N1CCn2c(nnc2C2CCCCN2C(C)=O)C1 (configuration not stated),-28.1%
19,Cc1ccc2nc(C(=O)N3CCCC[C@]4(C)NC(=O)CCC[C@H]34)cn2c1,-9.99%
20,Cc1ccnc(NC(=O)c2cc(C)oc2C)c1,-4.57%
21,CC(C(=O)N1CCOCC1)S(=O)(=O)Cc1noc(C(C)(C)C)n1 (configuration not stated),-14.2%
22,c1ccc(-c2nnc3n2CCN(c2nc(C4CC4)ns2)C3)cc1,0.38%
23,OC(CNCCc1nnc2ccccn12)c1ccc(F)c(F)c1 (configuration not stated),2.52%

row,SMILES,cytotoxicity at 10 µM
1,CN(C)c1ccc(NC(=O)c2cccc(N(C)C)c2)nc1,23.3%
2,Cc1noc(CNC(=O)NCCOc2ccc(Cl)cc2)n1,1.92%
3,NC(=O)c1cnn2c1NCC(CNCC1(c3ccccc3)CCC1)C2 (configuration not stated),-7.73%
4,Cc1ccc(C)c(C(=O)NC2CCC(N3C(=O)CCC3=O)CC2)c1 (configuration not stated),3.38%
5,Cc1nn(C(C)(C)C)c(=O)n1CC(=O)NCC(F)(F)F,-1.32%
6,COc1ncccc1CNC(=O)c1csc(Br)c1,-8.03%
7,CNS(=O)(=O)Cc1cccc(CNc2ccc(C#N)cn2)c1,-11.2%
8,CC(C)N(C)C(=O)COc1ccc(-c2noc(C3CCCO3)n2)cc1 (configuration not stated),4.24%
9,COCc1ccccc1C(=O)N1CCC(CNC(=O)OC(C)(C)C)C1 (configuration not stated),10.1%
10,CCC(C)(NCC(=O)NC(=O)NC)c1nc(C)cs1 (configuration not stated),-4.36%
11,Cn1ccnc1CNc1c(F)cccc1-n1cccn1,-5.2%
12,CCc1nnc2n1CCN(Cc1csc(-c3ncccn3)n1)C2,-2.33%
13,CCOc1cccc(NC(=O)c2cscn2)n1,-3.59%
14,COC(=O)c1cnc(C(=O)N(c2ccc(OC)c(F)c2)C(C)C)cn1,-1.23%
15,CCCS(=O)(=O)CCN1CCOC(c2ccsc2)C1 (configuration not stated),-2.69%
16,CCN(C)c1ccc(CNC(=O)c2cc(C(N)=O)cs2)cc1F,6.36%
17,CCN(C(=O)c1ccccc1I)C1CC(=O)NC1=O (configuration not stated),-3.86%
18,CCSc1ccc(NC(=O)NC(C)c2ccncc2)cn1 (configuration not stated),-5.14%
19,NC(=O)CCSCc1cc(Br)cc2cccnc12,-7.68%
20,COC(=O)c1cccc(CNC(=O)c2cc(C(C)C)n(C)n2)c1,-3.26%
21,CSc1sc(NC(=O)C2CCCN(C(N)=O)C2)nc1C (configuration not stated),6.08%
22,Cc1cc(C)n(CC(=O)NC2CCCCNC2=O)n1 (configuration not stated),-14.7%
23,CN(Cc1nc(N)nc(N(C)C)n1)Cc1cccc2ccccc12,0.554%

row,SMILES,cytotoxicity at 10 µM
1,CC(=O)NC(C(=O)N(C)Cc1nnc2n1CCC2)C(C)C (configuration not stated),-7.85%
2,Cn1cc(C2CCCN2c2ncnc3[nH]ccc23)cn1 (configuration not stated),-9.59%
3,OC(CNc1ccc(Cl)cn1)CN1CCOCC1 (configuration not stated),4.15%
4,Cc1noc(C)c1CN(C)C(=O)NC(C)c1cccs1 (configuration not stated),1.41%
5,CC(C)N(C(=O)CCc1ccco1)C1CCOCC1,-5.63%
6,Cc1ncc(CNC(=O)NC2CCN(C3CCCC3)CC2)s1,-9.01%
7,Cc1ccc(Sc2nccn(C)c2=O)cc1,4.8%
8,N#CC(Sc1nnnn1C1CCOCC1)C1CCCCC1 (configuration not stated),21.7%
9,O=C(NCCOc1ccc(F)c(F)c1)NCc1cccc(CO)c1,-8.86%
10,CC(=O)Nc1cccc(OCCNC(=O)N(C)Cc2ccco2)c1,-9.29%
11,CC(=O)c1ccccc1NC(=O)CCN1CCSCC1,-7.88%
12,Cc1nnc(SCCNC(=O)CC2CCc3ccccc32)s1 (configuration not stated),-3.13%
13,COC(=O)N1CCC(Oc2ccc(C(=O)NCCN(C)C)cc2Cl)CC1,-6.34%
14,CCOc1cccc(C(=O)N2CCC3(CC2)[C@H](O)C[C@@H]3OC)c1,2.01%
15,Cc1n[nH]c(C)c1CCc1n[nH]c(=O)n1Cc1cccs1,-146%
16,Cc1cc2cccc(C(=O)N3CC[C@](C)(O)[C@H](C)C3)c2o1,4%
17,CC(C)OC(C)c1nnc(SCC(=O)O)n1-c1ccc(F)cc1F (configuration not stated),-11.6%
18,Cc1ccc2cc(C3(O)CCN(C(=O)[C@@H]4CCCCN4)CC3)ccc2n1,-0.456%
19,COCc1noc(CCNc2ncnc3c2CCNCC3)n1,-5.59%
20,CCN(CCc1nc2cc(C)ccc2[nH]1)C(=O)COC,-5.89%
21,CCOC(=O)N1CCC2(CCCN(C3CCOCC3)C2=O)C1 (configuration not stated),-133%
22,CC(=O)N1CCC(C(=O)NC2CC(C)(C)Oc3cc(C)ccc32)CC1 (configuration not stated),-5.41%
23,O=C(c1ccco1)N1CCc2c(nc(-c3ccncc3)[nH]c2=O)C1,10.4%

row,SMILES,cytotoxicity at 10 µM
1,Cc1c(Cl)c(C(=O)N2CC(c3cccnc3)C2)nn1C,-5.23%
2,Cc1nn(-c2ccccc2)c(C)c1-c1ccnc(N2CCCOCC2)n1,-11.3%
3,O=C(O)[C@@H]1CN(C(=O)c2ccc3[nH]nnc3c2)C[C@H]1c1ccccc1,-130%
4,Cc1ccc(C)c2c(C)c(C(=O)NCCCn3cnnc3)[nH]c12,6.28%
5,O[C@H]1[C@H](n2cc(CN3CCCC3)nn2)c2ccccc2C12CCNCC2,-3.76%
6,COCc1cc(NCCc2ccc(F)cc2)n2nccc2n1,-12.6%
7,CC(C(=O)N1CCCC1)N1CCC(c2nccn2Cc2cscn2)CC1 (configuration not stated),2.79%
8,Cc1nccn1CCC1CCCCN1Cc1ccncc1 (configuration not stated),35.2%
9,Cc1cc(I)c2c(c1)C(=O)C(CN1CCCC1)(CN1CCCC1)CO2,-6.86%
10,Cc1ccc(O)c(C(=O)N2CCOCC2c2c(C)nn(C)c2C)c1 (configuration not stated),-8.53%
11,CC(NC(=O)NCc1ccoc1)c1ccc2c(c1)CC(=O)N2 (configuration not stated),-1.82%
12,O=C(CN1CCOC(CNc2cccnn2)C1)N1CCCCC1 (configuration not stated),5.18%
13,Cc1ccccc1C1(C(=O)NCCN(C(C)C)C(C)C)CCOCC1,-6.51%
14,COC1CCN(C(=O)Cc2csc(-c3ccccc3)n2)CC1,-6.75%
15,CCOCC(O)CN1CCN(C(=O)Cc2cccc(C)c2)CC1 (configuration not stated),-7.1%
16,O=C(CN1CCCC1Cn1cccn1)NCCC1=CCCCC1 (configuration not stated),-2.78%
17,CS(=O)(=O)c1cccc(C(N)c2ccc(Cl)cc2)c1 (configuration not stated),-16.1%
18,CCc1ncc(C(=O)N2CCC(Nc3ccc(C)nn3)CC2)s1,-7.94%
19,OC(COCc1ccco1)CN1CCc2c(ncn2C2CC2)C1 (configuration not stated),-0.885%
20,Cc1nn(C)c(N(C)C)c1CNCc1ccnc(N2CCCCC2)c1,-9.32%
21,Cc1nn(C)c(N(C)C)c1CNC(C)COc1ccc(F)cc1 (configuration not stated),-4.38%
22,COc1ccc(Cl)cc1CC(=O)N1CCN(CC(C)(C)O)CC1,-4.21%
23,CC(C)CCCNC(=O)Nc1ccc(Cl)c(C(N)=O)c1,-0.252%

row,SMILES,cytotoxicity at 10 µM
1,CCn1ccnc1CN1CCCC1Cn1cc(C)cn1 (configuration not stated),-14.3%
2,CC(C)c1nc2c(n1C)CCN(CC(=O)Nc1cccnc1)C2,-9.52%
3,O=C(NCC(c1ccc(F)cc1)N1CCOCC1)Nc1cn[nH]c1 (configuration not stated),-15%
4,COc1cccc(-c2nc(CNC(C)Cn3cccn3)cs2)c1 (configuration not stated),-6.31%
5,Cc1cccc(-c2noc(CN3CCc4nn(C)c(=O)cc4C3)n2)c1,5.15%
6,Cc1ccc(C(=O)NCCNc2ncccc2C#N)c(=O)[nH]1,-7.44%
7,CN1CCCC(c2cncc(C(=O)NCc3ccccc3Cl)n2)C1 (configuration not stated),-2.82%
8,CC(C)Nc1cccc(CC2CCN(C)C2)n1 (configuration not stated),-27.6%
9,COCC1c2c(cnn2CC2CC2)CCN1Cc1ccc(C)o1 (configuration not stated),-0.201%
10,CCO[C@H]1CCN(S(=O)(=O)c2cn(C)cn2)[C@H]1Cc1ccccc1,7.95%
11,Fc1cnc(N2CCc3nnc(COc4ccccn4)n3CC2)nc1,8.13%
12,CCS(=O)(=O)NC[C@]12COC[C@H]1CN(CCc1ccccc1)C2,6.07%
13,CN(C)CCN1CCCC12CCN(C(=O)c1ccncc1)CC2,6.29%
14,CCN(C)c1ncnc2c1CCN(C(=O)c1ccccn1)CC2,-2.23%
15,O=S(=O)(C1CC1)N1CC[C@H]2OCC[C@@]2(COc2ncccc2F)C1,-150%
16,CCOCC1CN(S(=O)(=O)N(C)C)Cc2cnn(CC3CC3)c21 (configuration not stated),12%
17,O=C(NCC1CCOCC1)[C@@H]1CC[C@@H]2[C@@H](CCN2Cc2ccncc2)O1,4.85%
18,CCCS(=O)(=O)N1C[C@@H]2CN(Cc3ccoc3)CCO[C@@H]2C1,-117%
19,CN1CCOCC2(CCCN(C(=O)c3cn(C)cn3)C2)C1 (configuration not stated),8.47%
20,COCCOC(=O)N1C[C@@H]2CC[C@H]1CN(C1Cc3ccccc3C1)C2,1.06%
